Experimental data: ChEMBL document CHEMBL1148953, “Activity-guided fractionation of the leaves of Ormosia sumatrana using a proteasome inhibition assay” (J Nat Prod, 2004)
The source made the active and inactive calls. The calls are words filed in the database; no cut-off is given here.

Experiments:
[1] = system: HL-60; assay: Inhibition of human HL60 cells-derived chymotrypsin-like proteasome activity at 28 uM; format: subcellular
[2] = (§1) Inhibition of human HL60 cells-derived chymotrypsin-like proteasome activity; format: subcellular; details: hl-60
Outline: (§2)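 Proteasome-enriched fraction from HL-60 cells, prepared by 100 000g spin, then 5% and 12% PEG (w/v) fractionation and 2-fold dilution in 10 mM Tris-EDTA pH 7.5. Fraction at final 50 µg/mL in 155 mM Tris, 10 mM EDTA, pH 7.4. Preincubated with inhibitor 30 min at room temperature, then 10 µM Suc-LLVY-AMC for 1 h. Free AMC read at ex 360/em 460 nm. IC50 reported.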

[3] = In vivo cytotoxicity against human RPE1 cells expressing human telomerase reverse transcriptase by hollow fiber assay; format: functional, TERT-RPE1
[4] = system: Col2; assay: In vivo cytotoxicity against human Col2 cells by hollow fiber assay; format: functional
[5] = system: KB; assay: In vivo cytotoxicity against human KB cells by hollow fiber assay; format: functional
[6] = system: HL-60; assay: as §1; format: subcellular; outline: as §2

inhibition [1] [%]	IC50 [2] [µM]	Activity [6]	SMILES	ED50 [3] [µg/mL]	ED50 [4] [µg/mL]	ED50 [5] [µg/mL]
< 10	–	–	O=C(/C=C/c1ccccc1)O[C@@H]1Cc2c(O)cc3c(c2O[C@@H]1c1ccc(O)c(O)c1)[C@H]1c2c(O)cc(O)cc2O[C@@](c2ccc(O)c(O)c2)(O3)[C@@H]1O	–	–	–
–	30	–	CCCCCCCC/C=C\CCCC[C@@H](O)[C@@H](O)C(CO[C@@H]1O[C@H](CO)[C@@H](O)[C@H](O)[C@H]1O)NC(=O)[C@@H](O)CCCCCCCCCCCCCCCCCCCCCC (stereo not given in full) [SUMATRANOSIDE]	–	–	–
–	–	inactive	CCCCCCCCCCCCCCCCCCCCCC[C@@H](OC(C)=O)C(=O)OC	>5	>5	>5
–	–	inactive	CCCCCCCC/C=C\CCCC[C@@H](OC(C)=O)[C@@H](OC(C)=O)[C@H](COC(C)=O)NC(C)=O	>5	>5	>5
